Article PMC2910176 (Food and chemical toxicology : an international journal …, 2010)

Key:
MCF-7 = experiment: MTT cell viability assay in MCF-7; format: cell-based, human; details: for Concentration producing 50% growth inhibition (IC50): MCF-7, 48 hours, MTT
[1] = system: human peripheral blood mononuclear cells (PBMC); experiment: PBMC proliferation; format: cell-based; details: 72 hours, with polymyxin B; α-turmerone 10 or 15 μg/ml, ar-turmerone 5-15 μg/ml
In short: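 PHA-activated PBMC (PHA 10 μg/ml final; polymyxin B 10 μg/ml present to bind LPS) were incubated 72 h with test compound at 5, 10 or 15 μg/ml, with matched vehicle. [methyl-3H]-thymidine (0.5 μCi/well) was added for the final 6 h. Cells were harvested onto glass-fibre filters for scintillation counting. Results are % cpm relative to untreated control, mean of 8 donors.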

HepG2 = experiment: MTT cell viability assay in HepG2; format: cell-based, human; details: for Concentration producing 50% growth inhibition (IC50): HepG2, 48 hours, MTT
MDA-MB-231 = experiment: MTT cell viability assay in MDA-MB-231; format: cell-based, human; details: for Concentration producing 50% growth inhibition (IC50): MDA-MB-231, 48 hours, MTT
Hs-68 = experiment: MTT cell viability assay in normal skin fibroblasts Hs-68; format: cell-based, human; details: for inhibition of cell proliferation in human normal skin fibroblasts: 3.125–25 μg/ml; for Concentration producing 50% growth inhibition (IC50): Hs-68 normal skin fibroblasts, 48 hours, MTT
[2] = system: human peripheral blood mononuclear cells (PBMC); experiment: Cytokine production by PBMC; format: cell-based; details: for TNF-α production in PHA-activated PBMC / IFN-γ production in PHA-activated PBMC / IL-2 production in PHA-activated PBMC: 24 hours; for TNF-α production in PHA-activated PBMC: 10 and 15 μg/ml; for IFN-γ production in PHA-activated PBMC / IL-2 production in PHA-activated PBMC: data not shown
In short: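 PBMC came from buffy coat by Ficoll density separation, with ≥95% trypan-blue viability, at 4 × 10^5/well. Resting or PHA-activated (10 μg/ml final) cells received test compound at 5, 10 or 15 μg/ml, with matched vehicle, for 24 h. Supernatants were recovered by centrifugation (300×g), stored at −80°C and assayed for IL-2, IFN-γ and TNF-α by ELISA. There were 8 donors, four wells each, reported as mean + SD; the statistic was an unpaired t-test versus control.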

MDA-MB-231 cells [3] = experiment: DNA fragmentation assay; format: cell-based, human; details: MDA-MB-231, 24 and 48 hours
In short: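 MDA-MB-231 cells (1 × 10^6) were attached for 24 h in 100 mm dishes, then given test compound (40–80 μg/ml) or 0.4% v/v ethanol for 24 or 48 h. Lysis was 15 min at 37°C in 200 mM Tris-HCl, 100 mM EDTA, 1% SDS, pH 8.3. RNase A, then proteinase K, each ran 90 min at 56°C, followed by ethanol/sodium acetate precipitation. DNA ran on 1.5% agarose with ethidium bromide beside a 100 bp marker; n=3.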

MDA-MB-231 cells [4] = experiment: Annexin V-FITC/PI staining assay; format: cell-based, human; details: MDA-MB-231, 24 hours
In short: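 MDA-MB-231 cells (3 × 10^5/well) were exposed to test compound at various concentrations for 24 h. They were washed twice in 1X binding buffer, then labelled with annexin-V FITC plus PI for 15 min at room temperature in the dark, and analysed by flow cytometry. Annexin-V+ PI− (lower right quadrant) was taken as early apoptosis. Three independent experiments were run.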

MDA-MB-231 cells [5] = experiment: Western blot analysis of apoptosis and proliferation proteins; format: cell-based, human; details: MDA-MB-231, 40 or 60 μg/ml
In short: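 MDA-MB-231 cells (1 × 10^6) were treated with test compound (40 or 60 μg/ml) or 0.4% v/v ethanol for 24 or 48 h. Lysis used 2% SDS, 10% glycerol, […] Tris-HCl, pH 6.8, on ice, then 95°C for 10 min. Lysates ran on 12% SDS-PAGE onto PVDF and were blocked in 5% milk/TBST. Primaries (overnight) were Bcl-2 and procaspases-3/-8 at 1:100 and cyclin D at 1:200; the β-actin loading control was 1:2000. HRP secondary was used with ECL; three independent experiments.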

MDA-MB-231 cells [6] = experiment: Cell cycle analysis; format: cell-based, human; details: MDA-MB-231, after treatment
In short: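 MDA-MB-231 cells (3 × 10^5/well, 6-well) were plated overnight and then treated with test compound (30–45 μg/ml). They were fixed in 70% v/v ethanol at 4°C overnight and stained with PI (20 μg/ml) plus RNase A (10 μg/ml) for 30 min at 37°C in the dark. Flow cytometry collected 10,000 cells per sample, and cell cycle and apoptotic peaks were modelled; n=3.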

[7] = system: cancer cell lines HepG2, MCF-7 and MDA-MB-231; experiment: Anti-proliferative activity in cancer cell lines; format: cell-based, human; details: dose-dependent, three cancer cell lines
[8] = system: human peripheral blood mononuclear cells (PBMC); details: ref Yadav et al., 2005; cited from earlier work
[9] = system: human peripheral blood mononuclear cells (PBMC); details: ref Yadav et al., 2005; cited from earlier work; remark: listed apart in the source

Row | SMILES | Concentration producing 50% growth inhibition (IC50) (MCF-7) [µg/mL] | proliferation of PHA-activated PBMC [1] | Concentration producing 50% growth inhibition (IC50) (HepG2) [µg/mL] | Concentration producing 50% growth inhibition (IC50) (MDA-MB-231) [µg/mL] | inhibition of cell proliferation in human normal skin fibroblasts (Hs-68) | Concentration producing 50% growth inhibition (IC50) (Hs-68) [µg/mL] | TNF-α production in PHA-activated PBMC [2] | IFN-γ production in PHA-activated PBMC [2] | IL-2 production in PHA-activated PBMC [2] | proliferation of cancer cells [7] | further results
1 | CC(C)=CC(=O)C[C@H](C)c1ccc(C)cc1 [ar-turmerone] | >100 | significantly stimulate | >100 | >100 | did not induce any significant inhibition | >100 | significantly increased | neither α-turmerone (AL) nor ar-turmerone (AR) further altered | neither α-turmerone (AL) nor ar-turmerone (AR) further altered |  | IFN-γ production in resting PBMC ([2]; 24 hours, 5, 10 or 15 μg/ml): significantly increased; IL-2 production in resting PBMC ([2]; 24 hours, 5, 10 or 15 μg/ml): significantly increased; TNF-α production in resting PBMC ([2]; 24 hours, 5, 10 or 15 μg/ml): significantly increased
2 | CC(C)=CC(=O)CC(C)C1C=CC(C)=CC1 (stereo not drawn) [α-turmerone] | 41.8 | significantly stimulate | 32.9 | 30.2 | did not induce any significant inhibition | >100 | significantly increased | neither α-turmerone (AL) nor ar-turmerone (AR) further altered | neither α-turmerone (AL) nor ar-turmerone (AR) further altered | significantly inhibited | DNA fragmentation (MDA-MB-231 cells [3]): detected; inhibition of cell proliferation compared to the control (MCF-7; MCF-7, 50 μg/ml, 48 hours): ~70%; proportion of early apoptosis cells (Annexin V-FITC positive and PI negative) (MDA-MB-231 cells [4]): increased with the concentrations; Bcl-2 expression (MDA-MB-231 cells [5]): slightly down-regulated; cleaved PARP (MDA-MB-231 cells [5]): observed; expression level of pro-caspase-3 (MDA-MB-231 cells [5]): significantly decreased; expression level of pro-caspase-8 (MDA-MB-231 cells [5]): significantly decreased; expression of cyclin D1 (MDA-MB-231 cells [5]): significantly decreased; proteolytic cleavage of pro-caspase-9 (fragments p35 and p37) (MDA-MB-231 cells [5]): observed; inhibition of cell proliferation compared to the control (HepG2; HepG2, 50 μg/ml, 48 hours): ~70%; inhibition of cell proliferation compared to the control (MDA-MB-231; MDA-MB-231, 50 μg/ml, 48 hours): ~70%; cell cycle arrest (MDA-MB-231 cells [6]): no arrest at any phase of the cell cycle
3 | COc1cc(/C=C/C(=O)CC(=O)/C=C/c2ccc(O)c(OC)c2)ccc1O [Curcumin, curcumin] |  |  |  |  |  |  |  |  |  | significantly inhibited | PHA-induced proliferation in PBMC [8]: inhibited; IL-2 production in PBMC (PHA-induced) [9]: inhibited
4 | O=C(/C=C/c1ccc(O)cc1)CC(=O)/C=C/c1ccc(O)cc1 [Bisdemethoxycurcumin, bisdemethoxycurcumin] |  |  |  |  | did not induce any significant inhibition |  |  |  |  | significantly inhibited | 
5 | COc1cc(/C=C/C(O)=C/C(=O)/C=C/c2ccc(O)cc2)ccc1O [Demethoxycurcumin, demethoxycurcumin] |  |  |  |  | did not induce any significant inhibition |  |  |  |  | significantly inhibited | 
